In ChEMBL document CHEMBL1126072, “Hydantoin bioisosteres. In vivo active spiro hydroxy acetic acid aldose reductase inhibitors” (J Med Chem, 1992):

What was measured:
Rattus norvegicus [1] = experiment: In vivo inhibition of sorbitol accumulation in sciatic nerves from streptozotocin-diabetic rats dosed at 3*25 mg/kg over 27h.; format: functional, Sciatic nerve
[2] = biological target: T1, Aldo-keto reductase family 1 member B1 (Homo sapiens, UniProt P15121); experiment: (§1) ARI(aldose reductase inhibitor) enantiospecificity against human placental aldose reductase.
How it was run: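 Partially purified human placental enzyme (buffer homogenate, 33000g spin, pooled peak fractions, frozen). Rate of NADPH oxidation read at 340 nm, 25 °C, 12 min, in 50 mM phosphate pH 7.1 with 0.4 M NH4SO4, 0.067 mM NADPH, 1.0 mM dl-glyceraldehyde; enzyme at 4 milliunits. Molar IC50 ± SD over n experiments, from log-linear fit with common slope.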

Rattus norvegicus [3] = experiment: Nerve concentration at 3h after the last dose of 25 mg/kg for 5 days.; format: functional
Rattus norvegicus [4] = experiment: Effective dose was tested against the inhibition of sorbitol accumulation in sciatic nerves from streptozotocin-diabetic rats dosed at 3*25 mg/kg over 27h.; format: functional; settings: Sciatic nerve
Rattus norvegicus [5] = experiment: Plasma concentration at 3h after the last dose of 25 mg/kg for 5 days.; format: functional
[6] = biological target: T1, Aldo-keto reductase family 1 member B1; experiment: Inhibitory activity against human placental aldose reductase
[7] = biological target: T1, Aldo-keto reductase family 1 member B1; experiment: Compound was tested in vitro for its inhibitory activity against human placental aldose reductase
Rattus norvegicus [8] = experiment: Inhibition of sorbitol accumulation in sciatic nerves from streptozotocin-diabetic rats dosed at 3*25 mg/kg over 27h.; format: functional, Sciatic nerve
Rattus norvegicus [9] = experiment: In vivo inhibition of sorbitol accumulation in sciatic nerves from streptozotocin-diabetic rats dosed at 1*25 mg/kg over 5 days.; format: functional, Sciatic nerve
Rattus norvegicus [10] = experiment: In vivo inhibition of sorbitol accumulation in sciatic nerves from streptozotocin-diabetic rats dosed over 5 days. at a dose of 2.5 mg/kg; format: functional; settings: Sciatic nerve, 120 h
Rattus norvegicus [11] = experiment: In vivo inhibition of sorbitol accumulation in sciatic nerves from streptozotocin-diabetic rats dosed over 27 h. at a dose of 5 mg/kg; format: functional; settings: Sciatic nerve
Rattus norvegicus [12] = experiment: In vivo inhibition of sorbitol accumulation in sciatic nerves from streptozotocin-diabetic rats given three doses over 27 h. at a dose of 2.5 mg/kg; format: functional; settings: Sciatic nerve
How it was run: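 Male Sprague-Dawley rats (180–220 g, 42–54 days) made diabetic with streptozotocin 85 mg/kg at 0 h. Oral gavage at 4, 7 and 24 h, dose quoted per time point. Sciatic nerve sorbitol measured with sorbitol dehydrogenase/NAD in pH 9.4 glycine. Mean (±SEM) percent inhibition against untreated diabetic controls, Student's t test on absolute sorbitol.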

Rattus norvegicus [13] = experiment: In vivo inhibition of sorbitol accumulation in sciatic nerves from streptozotocin-diabetic rats dosed over 27 h. at a dose of 10 mg/kg; format: functional; settings: Sciatic nerve
Rattus norvegicus [14] = experiment: In vivo inhibition of sorbitol accumulation in sciatic nerves from streptozotocin-diabetic rats dosed over 27 h. at a dose of 25 mg/kg; format: functional; settings: Sciatic nerve
Rattus norvegicus [15] = experiment: In vivo inhibition of sorbitol accumulation in sciatic nerves from streptozotocin-diabetic rats dosed over 5 days. at a dose of 5 mg/kg; format: functional; settings: Sciatic nerve, 120 h
How it was run: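 Rats made diabetic with iv streptozotocin 85 mg/kg. From day 7, oral gavage once daily for 5 days. Animals killed 3 h after the last dose. Sorbitol in neutralized perchloric acid extracts of 25-mg sciatic nerve portions measured with sheep liver sorbitol dehydrogenase and NAD in pH 9.4 glycine. Percent inhibition against diabetic controls.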

Rattus norvegicus [16] = experiment: In vivo inhibition of sorbitol accumulation in sciatic nerves from streptozotocin-diabetic rats dosed over 5 days. at a dose of 10 mg/kg; format: functional; settings: Sciatic nerve, 120 h
Rattus norvegicus [17] = experiment: In vivo inhibition of sorbitol accumulation in sciatic nerves from streptozotocin-diabetic rats given one dose per day over 5 days at a dose of 25 mg/kg
Rattus norvegicus [18] = organism: Rattus norvegicus; experiment: animal or person; settings: Sciatic nerve, 27 h, read-out: Inhibition
[19] = biological target: T1, Aldo-keto reductase family 1 member B1; experiment: as §1; remark: listed apart in the source
Rattus norvegicus [20] = organism: Rattus norvegicus; experiment: animal or person; settings: Sciatic nerve, 120 h, read-out: Inhibition
Rattus norvegicus [21] = experiment: In vivo inhibition of sorbitol accumulation in sciatic nerves from streptozotocin-diabetic rats dosed over 5 days. at a dose of 25 mg/kg; format: functional; settings: Sciatic nerve, 120 h

Compound | IC50 [6] [µM] | inhibition in vivo at 2.5 mg/kg (Rattus norvegicus [10]) [%] | inhibition in vivo at 5 mg/kg (Rattus norvegicus [11]) [%] | inhibition in vivo at 2.5 mg/kg (Rattus norvegicus [12]) [%] | inhibition in vivo at 10 mg/kg (Rattus norvegicus [13]) [%] | inhibition in vivo at 25 mg/kg (Rattus norvegicus [14]) [%] | inhibition in vivo at 5 mg/kg (Rattus norvegicus [15]) [%] | inhibition in vivo at 10 mg/kg (Rattus norvegicus [16]) [%] | inhibition in vivo at 25 mg/kg (Rattus norvegicus [21]) [%] | other results
C[C@@H]1C[C@@](O)(CC(=O)O)c2cc(Cl)c(Cl)cc2O1 (stereo in doubt; 18) | 0.18 |  |  |  |  |  |  |  |  | Inhibition (Rattus norvegicus [1]): 53%; IC50 [2]: 0.156 µM; Tissue levels (Rattus norvegicus [3]): 6.01 µg/mL; ED50 (Rattus norvegicus [4]): 8.06 mg/kg; Tissue levels (Rattus norvegicus [5]): 19.7 µg/mL; IC50 [7]: 0.14 µM; Inhibition (Rattus norvegicus [8]): 91%; Inhibition (Rattus norvegicus [9]): 39%
C[C@@H]1C[C@@](O)(CC(=O)O)c2cc(Cl)c(Cl)cc2O1 (stereo in doubt; 58) | 0.0509 | 31 | 60 | 49 | 70 | 89 | 34 | 68 |  | Inhibition (Rattus norvegicus [17]): 78%
C[C@@H]1C[C@@](O)(CC(=O)O)c2cc(F)c(Cl)cc2O1 (stereo in doubt; 60) |  | 19 | 61 |  | 88 | 98 |  | 69 | 97 | inhibition in vivo at 2.5 mg/kg (Rattus norvegicus [18]): 39%; IC50 [19]: 0.0455 µM; inhibition in vivo at 5 mg/kg (Rattus norvegicus [20]): 52%
O=C(O)Cc1nn(Cc2ccc(Br)cc2F)c(=O)c2ccccc12 [PONALRESTAT] |  | 0 | 57 | 12 | 81 | 85 | 60 | 81 | 88 | 
